Screening data from PubChem.
PGC1a acetyl inh: inhibitors of PGC1a acetylation signal, primary screen, cell-based, U2OS, AlphaScreen, inhibitor mode; inhibition, % at 15.6 µM; 0.17% of 350,000 active; AlphaScreen anti-acetyl-lysine; with virally co-expressed GCN5 acetyltransferase;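 active means every replicate shows inhibition of at least 40%; inconclusive means mean inhibition at least 40% but some replicate below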
ERAP1 HTS inh: human ERAP1 aminopeptidase inhibitors, primary screen, biochemical, single point, plate reader. AID 652197, 2013. 0.15% of 340,000 active. inhibition, % at 10.7 µM. recombinant ERAP1, Leu-AMC fluorescence, 60 min. Endoplasmic reticulum aminopeptidase 1 (Homo sapiens), Q9NZ08;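 active means mean replicate inhibition of at least 30%, or all replicates individually reaching that 30% level; inactive means mean below 30% and not every replicate reaching it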
CASP6 VEID inh: human caspase-6 inhibitors, primary screen, biochemical, VEID-R110 fluorescence, single point, set 2; inhibition, % at 12.5 µM; 0.53% of 350,000 active; purified caspase-6, Z-VEID-R110 cleavage fluorescence; P55212;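 active means mean inhibition across replicates at least about 35%, with every replicate also reaching that limit, limit read from the data; inconclusive means only one of the two criteria met; inactive means neither criterion met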
Target sequence (P55212 24-179 limits assumed): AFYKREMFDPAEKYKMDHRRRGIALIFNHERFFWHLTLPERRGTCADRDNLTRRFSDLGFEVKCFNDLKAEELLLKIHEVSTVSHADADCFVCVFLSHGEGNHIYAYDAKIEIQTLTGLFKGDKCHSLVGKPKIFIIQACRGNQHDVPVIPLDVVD
Target sequence (P55212 194-293 limits assumed): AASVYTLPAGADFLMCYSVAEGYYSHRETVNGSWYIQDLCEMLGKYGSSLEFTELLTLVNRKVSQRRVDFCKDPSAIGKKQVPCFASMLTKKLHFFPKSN
Ecoli rRNA inh: reduced GFP signal of wild-type E. coli, primary screen, bacterial rRNA inhibitor project, GFP/RFP fluorescence, OD600, single point; E. coli WT GFP vs humanized-ribosome RFP mutants, 24 h; hits give low values; DMSO median 0, no signal -100; GFP signal change (wild-type ribosome), % (test concentration not listed); 1.6% of 350,000 active;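 active means significant combined selectivity score with lowered wild-type GFP, culture density cut under 30%, mutant RFP and density less affected; inactive means any of these conditions unmet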
ARNT-TACC3 inh: disruptors of ARNT/TACC3 protein interaction, primary screen, biochemical, AlphaScreen, single concentration; AlphaScreen His-ARNT PAS-B/GST-TACC3 binding, luminescence; TACC3 fragment carries E629A point mutation; inhibition, % at 9.99 µM; 0.66% of 390,000 active;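 active means mean inhibition of replicates at least 50% and at least half of replicates each reaching 50%; inconclusive means half or more replicates reach 50% but mean below 50%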
S100A4 MyoIIA: inhibitors of S100A4-myosin IIA peptide binding, primary screen, biochemical, fluorescence polarization, TAMRA-MyoIIA peptide. Protein S100-A4 (Homo sapiens), P26447. inhibition, % at 10.7 µM. 0.14% of 360,000 active. AID 652163, 2013;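 active means mean inhibition of at least 70% across replicates, with every replicate also reaching that level; inconclusive means mean inhibition reaches 70% but some replicates fall short; inactive means mean inhibition below 70%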
Target sequence (P26447 whole entry, looked up): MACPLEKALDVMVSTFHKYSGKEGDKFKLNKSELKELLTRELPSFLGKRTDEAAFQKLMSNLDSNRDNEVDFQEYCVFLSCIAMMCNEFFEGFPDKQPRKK
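System – human S100A4 monomer protein, biochemical binding assay · Buffer or medium – Calcium-containing HEPES buffer, pH 7.2 · Timing – 5 min between mix addition and reading · Also added – TAMRA-labelled myosin IIA heavy-chain peptide probe, 5 nM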
AID977621: growth inhibition of wild-type GFP E. coli, dose response, H69 mutant RFP, cherry-pick. E. coli wild-type GFP strain growth, fluorescence, 24 h. AID 977621, 2014. activity change, negative = inhibition at 50 µM. 1,900 tested, under 10 active. shares compounds with Ecoli rRNA inh;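 active means Wild-type ribosome reporter drop at least double the humanized mutant ribosome reporter drop, growth loss under a set limit; inconclusive means no clear call, values can overlap the other calls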;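 further: wild-type GFP and H69 mutant RFP strains grown together 50/50 in each well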
AID977628: E. coli growth inhibition, wild-type GFP versus h24 humanized RFP strain, dose response, h24 mutant RFP vs wild-type GFP, cherry-pick; AID 977628, 2014; 1,900 tested, under 10 active; shares compounds with Ecoli rRNA inh; E. coli WT GFP strain growth, fluorescence, 24 h; activity change, negative = inhibition at 50 µM;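 active means compound lowering the normal-ribosome reporter at least twice as much as the humanized-ribosome reporter, growth loss under a set limit; inconclusive means no clear call, values can overlap the other calls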;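 further: wild-type GFP and h24 humanized RFP strains co-cultured 1 to 1 per well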
Hits are given with their value; ! = not confirmed by another sample. This is a sample that favours compounds with a hit; in the whole collection about 2.4% have one here.

Screening COc1cccc(/C=C2\CCc3ccccc3C2=O)c1 returned ERAP1 HTS inh inactive, CASP6 VEID inh inactive, Ecoli rRNA inh inactive, ARNT-TACC3 inh inactive and S100A4 MyoIIA inactive.
Screening C[C@@H]1CN([C@@H](C)CO)C(=O)c2cc(NC(=O)CCN3CCOCC3)ccc2O[C@H]1CN(C)Cc1ccc(C(=O)O)cc1 returned PGC1a acetyl inh inactive, ERAP1 HTS inh inactive, CASP6 VEID inh inactive, Ecoli rRNA inh inactive, ARNT-TACC3 inh inactive and S100A4 MyoIIA inactive.
For CN1C(=O)c2cccc3c(S(=O)(=O)NCCc4ccccc4)ccc1c23 the results were PGC1a acetyl inh inactive, ERAP1 HTS inh inactive, CASP6 VEID inh inactive, Ecoli rRNA inh -23, S100A4 MyoIIA inactive and AID977621 inconclusive.
Cn1cc([N+](=O)[O-])c(C(=O)Nc2ccc(-c3nc4ccccc4[nH]3)cc2)n1 was read as ERAP1 HTS inh inactive, CASP6 VEID inh inactive, Ecoli rRNA inh -25.9, ARNT-TACC3 inh inactive, S100A4 MyoIIA inactive, AID977621 inactive and AID977628 inconclusive.
For CN(C)S(=O)(=O)c1cccc(C(=O)Nc2ccc(C(=O)Nc3cccc(S(N)(=O)=O)c3)cc2)c1 the results were PGC1a acetyl inh inactive, ERAP1 HTS inh inactive, CASP6 VEID inh inactive, Ecoli rRNA inh -24.4, ARNT-TACC3 inh inactive, S100A4 MyoIIA inactive and AID977628 inactive.
Screening NC(=O)c1ccsc1NC(=O)COC(=O)CSc1ccc(Cl)cc1 returned PGC1a acetyl inh inactive, ERAP1 HTS inh inactive, CASP6 VEID inh inactive, Ecoli rRNA inh -20.7, ARNT-TACC3 inh inactive, S100A4 MyoIIA inactive and AID977628 inconclusive.
O=C(CNc1ccc(Br)cc1)Nc1cccc(S(=O)(=O)N2CCCC2)c1 was read as PGC1a acetyl inh inactive, ERAP1 HTS inh inactive, CASP6 VEID inh inactive, Ecoli rRNA inh inactive, ARNT-TACC3 inh inactive and S100A4 MyoIIA inactive.
`CN(C)CC#Cc1ccc([C@H]2[C@H]3CN(C(=O)C4CCCC4)CCCCN3[C@H]2CO)cc1` gave PGC1a acetyl inh inactive and ARNT-TACC3 inh inactive.
For O=S(=O)(NC1c2cccc3cccc(c23)C1Sc1ncccn1)c1ccccc1 (stereo not drawn) the results were ERAP1 HTS inh inactive, CASP6 VEID inh inactive, Ecoli rRNA inh -24, ARNT-TACC3 inh inactive, S100A4 MyoIIA inactive, AID977621 inactive and AID977628 inconclusive.
O=C(Nc1ccc(Nc2ccccc2)cc1)c1ccc(F)cc1 was read as PGC1a acetyl inh inactive, ERAP1 HTS inh inactive, CASP6 VEID inh inactive, Ecoli rRNA inh -21.1, ARNT-TACC3 inh inactive, S100A4 MyoIIA inactive, AID977621 inactive and AID977628 inactive.
For O=C(CC1CC1)N[C@@H]1CC[C@H](CCNS(=O)(=O)c2ccc(Cl)cc2)O[C@@H]1CO the results were PGC1a acetyl inh inactive, ERAP1 HTS inh inactive, CASP6 VEID inh inactive, Ecoli rRNA inh inactive, ARNT-TACC3 inh inactive and S100A4 MyoIIA inactive.
`C[C@@H]1CN([C@@H](C)CO)S(=O)(=O)c2ccc(C#CCN(C)C)cc2O[C@@H]1CN(C)Cc1ccncc1` gave PGC1a acetyl inh inactive, ERAP1 HTS inh inactive, CASP6 VEID inh inactive, Ecoli rRNA inh inactive, ARNT-TACC3 inh inactive and S100A4 MyoIIA inactive.
Screening O=C(Nc1cccc(Cl)c1)N1C[C@H]2[C@@H](c3ccccc31)[C@@H](CO)N2C(=O)c1ccncc1 returned PGC1a acetyl inh inactive, ERAP1 HTS inh inactive, CASP6 VEID inh inactive, Ecoli rRNA inh -23, ARNT-TACC3 inh inactive, S100A4 MyoIIA inactive and AID977628 inconclusive.
Screening CCCN(C)C[C@@H]1Oc2cc(C#Cc3cccnc3)ccc2S(=O)(=O)N([C@H](C)CO)C[C@@H]1C returned PGC1a acetyl inh inactive, ERAP1 HTS inh inactive, CASP6 VEID inh inactive, Ecoli rRNA inh inactive, ARNT-TACC3 inh inactive and S100A4 MyoIIA inactive.
`C[C@@H]1CN([C@H](C)CO)C(=O)c2cc(C3=CCCC3)cnc2O[C@H]1CN(C)C(=O)Nc1ccc(C(F)(F)F)cc1` gave PGC1a acetyl inh inactive, ERAP1 HTS inh inactive, CASP6 VEID inh inactive, Ecoli rRNA inh inactive, ARNT-TACC3 inh inactive and S100A4 MyoIIA inactive.
CN(C)c1ccc(N=Cc2nc(-c3ccccc3)oc2O)cc1 was read as PGC1a acetyl inh inactive and ARNT-TACC3 inh inactive.
CCN(CC)c1cc(Cl)c2nonc2c1N was read as PGC1a acetyl inh inactive, ERAP1 HTS inh inactive, CASP6 VEID inh inactive, Ecoli rRNA inh inactive, ARNT-TACC3 inh inactive and S100A4 MyoIIA inactive.
S=c1nc(-c2cc(Cl)cc(Cl)c2)[nH][nH]1 was read as ERAP1 HTS inh inactive, CASP6 VEID inh inactive, Ecoli rRNA inh -16.7, ARNT-TACC3 inh inactive, S100A4 MyoIIA inactive, AID977621 inactive and AID977628 inconclusive.
Screening COc1cccc(C(=O)NC2CC3CCCC(C2)N3S(=O)(=O)c2ccccc2)c1 (stereo not drawn) returned PGC1a acetyl inh inactive, ERAP1 HTS inh inactive, CASP6 VEID inh inactive, Ecoli rRNA inh -31.1, ARNT-TACC3 inh inactive, S100A4 MyoIIA inactive and AID977621 inconclusive.
`CCN(C(=O)CSc1cc(C)c2ccc(OC)cc2n1)C1CCS(=O)(=O)C1` (stereo not drawn) gave PGC1a acetyl inh inactive, ERAP1 HTS inh inactive, CASP6 VEID inh inactive, Ecoli rRNA inh -22.7, ARNT-TACC3 inh inactive, S100A4 MyoIIA inactive, AID977621 inactive and AID977628 inactive.
